Compounds with a hit are over-represented: about 1.5% of the library has one in this group of screens.
CCR6 antag – antagonists of human CCR6 receptor | P51684 | AID 493098 | actives 0.49% (n = 340,000) | CHO-K1 CCR6 PathHunter beta-arrestin, luminescence, CCL20-stimulated | inhibition, % at 20 µM;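 active = compounds whose inhibition of the agonist-driven luminescence signal at 20 µM reaches about 50%, limit read from the data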;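 also: cells stimulated with CCL20 at 14 nM final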
APJ ag – APJ receptor agonism. P35414. CHO-K1 APJ PathHunter beta-arrestin, luminescence; 0% DMSO wells, 100% apelin. activation, % at 20 µM. actives 0.11% (n = 330,000). AID 2520;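 active = activation more than six SD over the plate average, tested at 20 µM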
Target sequence (P35414 whole entry, looked up): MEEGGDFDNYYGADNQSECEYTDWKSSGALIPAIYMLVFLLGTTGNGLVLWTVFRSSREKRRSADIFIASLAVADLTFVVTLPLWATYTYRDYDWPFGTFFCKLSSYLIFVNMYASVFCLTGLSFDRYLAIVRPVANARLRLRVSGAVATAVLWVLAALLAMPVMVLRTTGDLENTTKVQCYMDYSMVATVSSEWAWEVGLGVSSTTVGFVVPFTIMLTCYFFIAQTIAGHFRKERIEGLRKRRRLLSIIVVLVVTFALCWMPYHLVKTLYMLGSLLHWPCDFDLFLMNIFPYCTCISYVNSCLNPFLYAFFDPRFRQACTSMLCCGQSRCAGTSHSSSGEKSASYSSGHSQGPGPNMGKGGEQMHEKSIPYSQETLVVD
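Material: engineered CHO-K1 APJ arrestin reporter cells; amount: 1000 CHO-K1 reporter cells seeded per well; incubation: compound stimulation 90 min at 25 °C, detection 60 min; signal: luminescent beta-gal fragment complementation, chemiluminescent substrate; read-out basis: APJ agonist activity; controls: DMSO-only wells as negative, 10 nM Apelin-13 as positive control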
CXCR6 block – CXCR6 (human) receptor inhibition; O00574; CHO-K1 PathHunter CXCR6 beta-arrestin, luminescence; inhibition, % at 20 µM; actives 0.36% (n = 360,000); AID 602244; in the data active = inhibition above about 34%, passing the limit was not always enough;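 also: antagonist mode with CXCL16 agonist at 10 nM final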
EBI2 antag – antagonists of human EBI2 receptor; EBI2 beta-arrestin recruitment, luminescence, 7a,25-OHC stimulated; P32249; inhibition, % at 5 µM; actives 0.81% (n = 360,000); in the data active = inhibition above about 38%;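 also: enzyme fragment complementation signal reports receptor beta-arrestin coupling in cells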
APJ antagonist – blocks the human apelin receptor APJ; P35414; AID 2521; CHO-K1 APJ beta-arrestin complementation, luminescence; inhibition, % at 20 µM; actives 0.32% (n = 330,000);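 active = inhibition above about 40% at 20 µM, limit read from the data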;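 also: cells challenged with 10 nM apelin-13 agonist together with compound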
Of the large screens only hits and unclear results are named; the others gave an inactive call.

CC(=O)OCCNc1cc(SCc2ccco2)c2nonc2c1[N+](=O)[O-]	CCR6 antag 75, CXCR6 block 50 (no result: APJ ag, APJ antagonist)
Cc1cccc(CN2[C@H](COC(=O)Nc3ccccc3)C=CS2(=O)=O)c1	none (no result: CCR6 antag, APJ ag, APJ antagonist)
N#C/C(=C/c1ccc(-c2cccc([N+](=O)[O-])c2)o1)C(=O)Nc1nc(-c2cccs2)cs1	CCR6 antag 69 (no result: APJ ag, APJ antagonist)
Cc1cc2c(C)nc(N/N=C/c3ccc([N+](=O)[O-])cc3)nc2o1	CCR6 antag 108 (no result: APJ ag, APJ antagonist)
CN(O)/C=C1\C(=O)Nc2ccccc21	none
COc1ccc(OC)c(CN2C(=O)c3ccccc3C2c2nnnn2C(C)C)c1 (stereo unspecified)	none (no result: CCR6 antag, APJ ag, APJ antagonist)
CC1=CC(C)(C)Nc2ccc(OC(=O)c3ccco3)cc21	CCR6 antag 52
CCOC(=O)c1c(OCCO)nn(-c2ccccc2)c1N	none
O=C1C=CC(=O)N1Cc1ccccc1	CCR6 antag 107, CXCR6 block 90
CCOC(=O)c1ccc(N/N=C/c2cc(Br)cc([N+](=O)[O-])c2O)cc1	CCR6 antag 60, CXCR6 block 52
O=C(NC1CCSc2ccccc21)c1cc([N+](=O)[O-])ccc1N1CCOCC1 (stereo unspecified)	none
Cc1ccccc1N1C(=O)CC(Sc2nnc(-c3ccccc3)o2)C1=O (stereo unspecified)	CXCR6 block 52 (no result: CCR6 antag)
COc1ccc(-c2csc(N3C(=N)SCC3=O)n2)cc1	CCR6 antag 55.8
O=C(Nc1cc(S(=O)(=O)Nc2ccccc2Cl)ccc1O)c1sc2cc(Cl)ccc2c1Cl	CCR6 antag 75.5
Cc1ccc(NC(=O)N2CCC(C(=O)c3ccc(F)cc3)CC2)cc1	none
CCn1c(=O)c2ccccc2n(Cc2cccc(C)c2)c1=O	none
CN(CCO)c1ccc(C=NNc2ccc([N+](=O)[O-])cc2S(=O)(=O)Nc2ccccc2C(=O)O)cc1	CCR6 antag 62
COc1cc(/C=C2/CC/C(=C/c3ccc(O)c(OC)c3)C2=O)ccc1O	CCR6 antag 61, CXCR6 block 55
O=C(O)CCCN1C(=O)/C(=C\c2ccc(-c3nc4ccccc4s3)o2)SC1=S	CXCR6 block 43
CC(C)(C)c1ccc(C(=O)N2CCC(C(=O)c3ccccc3)CC2)cc1	none
Cc1ccc(Cc2cnc(N3C(=N)SC(c4ccccc4)C3=O)s2)cc1 (stereo unspecified)	CCR6 antag 62
Cc1ccc(C(=O)N/C(=C\c2ccc(-c3ccc(Br)cc3)o2)C(=O)NCCCN(C)C)cc1	CCR6 antag 70
O=C(NCCC1=CCCCC1)C(=O)NCC(c1ccco1)N1CCN(c2ccccc2)CC1 (stereo unspecified)	none
CS(=O)(=O)c1cc(N2CCOCC2)ccc1CNC[C@H]1O[C@@H](n2cnc3c(=O)[nH]c(N)nc32)[C@H](O)[C@@H]1O	none (no result: CCR6 antag, APJ ag, APJ antagonist)
CCCCNC(=O)CSc1nc2ccc(Nc3nc(N4CCOCC4)nc(N4CCOCC4)n3)cc2s1	none
CCc1ccc(N2C(=O)CN(Cc3sccc3C)C2=S)cc1	none
COC(=O)[C@@]12C[C@@H](CC(=O)NCc3ccc(C)o3)C(=O)N(Cc3cccc4ccccc34)C1=CCC(C)(C)C2	none (no result: CCR6 antag, APJ ag, CXCR6 block, APJ antagonist)
S=C(Nc1ccccc1)Nc1cc(Cl)ccc1Oc1ccccc1	CCR6 antag 92.8
CC1(O)CC(c2ccc(Cl)cc2)=NN1C(=O)c1ccc(Cl)cc1 (stereo unspecified)	CCR6 antag 57
CCN(CC)c1ccc(C(=C2C=CC(=[N+](CC)CC)C=C2)c2ccc(N(CC)CC)cc2)cc1	CCR6 antag 113.8, CXCR6 block 108.5 (no result: APJ ag, APJ antagonist)
OC[C@@H]1CN(Cc2ccc(Cl)cc2)C[C@H](n2cnc3c(N4CCCC4)ncnc32)O1	none (no result: CCR6 antag, APJ ag, APJ antagonist)
COc1ccc(/C=N\NC(=O)c2cc(O)c(O)c(O)c2)cc1COc1ccc(C(=O)OCC(C)C)cc1	CCR6 antag 55
CCOc1cc(/C=C2\SC(=S)N(NC(=O)c3cccnc3)C2=O)ccc1O	APJ antagonist 44
Cc1ccc(C(CCN(Cc2ccccc2)C(=O)c2ccco2)c2ccco2)cc1 (stereo unspecified)	CCR6 antag 51.9
CC(C)CCn1c(O)c(N=NC(=O)Cn2ccc(C(F)(F)F)n2)c2ccccc21	none
CN(C)C(=S)N=c1ssc(=S)n1Cc1ccccc1	CCR6 antag 50.7 (no result: APJ ag, APJ antagonist)
Cc1cc(Cl)ccc1OCCCC(=O)N1CCCCC1	none
COc1ccc(NC2CCCN(C(=O)c3ccccc3N3CCOCC3)C2)cc1OC (stereo unspecified)	none
CCOC(=O)[C@]12CCCC=C1N(Cc1ccccc1)C(=O)[C@H](CC(=O)N1CCN(C(=O)c3ccco3)CC1)C2	none (no result: CCR6 antag, APJ ag, CXCR6 block, APJ antagonist)
CCCC(=O)Nc1ccc2c(c1)nc1n2CCN(CCOC)C1	none
CSCCC(C(=O)NC1CCCC1)n1c(-c2ccccn2)nc2ccccc21 (stereo unspecified)	none (no result: CCR6 antag, APJ ag, CXCR6 block, APJ antagonist)
CC(C)(C)C(=O)NC(=S)NNC(=O)c1sc2ccccc2c1Cl	CCR6 antag 73, CXCR6 block 62
O=[N+]([O-])c1c(NCCCO)cc(SCc2ccco2)c2nonc12	CCR6 antag 63
O=C(NNS(=O)(=O)c1cccc(Cl)c1)c1cc(-c2ccc(F)cc2)nc2ccccc12	none
CC1OC2CC(=O)OC2C2=C1C(=O)c1c(O)cccc1C2=O (stereo unspecified)	CXCR6 block 79 (no result: CCR6 antag, APJ ag, APJ antagonist)
O=C(Cc1ccccc1F)Nc1cc(S(=O)(=O)N2CCCCC2)ccc1N1CCOCC1	none (no result: CCR6 antag, APJ ag, APJ antagonist)
CCN(CC)c1ccc(/C=C2/SC(=O)N(C(C)C)C2=O)o1	EBI2 antag 42 (no result: APJ ag, APJ antagonist)
CC1=NN(c2ccc(Br)cc2)C(=O)/C1=C/c1cccs1	EBI2 antag 57
COc1cccc(OCC(O)CN2CCN(c3ccc(Cl)cc3)CC2)c1 (stereo unspecified)	none
O=C(CN1C2CCCC1CC(NC(=O)c1ccco1)C2)Nc1ccccc1 (stereo unspecified)	none
Cc1cc(C)cc(N2C(=O)c3nccnc3C2=O)c1	none
Cc1csc(-c2nc3ccccc3n2C(C(=O)Nc2c(C)cccc2C)C2CC2)c1 (stereo unspecified)	none (no result: CCR6 antag, APJ ag, CXCR6 block, APJ antagonist)
COC(=O)C1=C(C(=O)OC)SC(=C2C(=S)C(C)(C)N(C(=O)CC(C)C)c3ccccc32)S1	EBI2 antag 56
O=C(NC(=S)Nc1ccc2oc(-c3cccnc3)nc2c1)c1cccc(Cl)c1	CCR6 antag 54
O=C(c1ccncc1)c1ccc(NS(=O)(=O)c2ccc(Br)s2)cc1	none
COc1ccc2c(c1)c(=O)oc1c(C)c(OCc3cc(C(=O)O)oc3C)ccc12	CCR6 antag 55.7
COc1ccc(NC(=O)N2CCN(c3nc(-c4cccc(OC)c4)cs3)CC2)cc1	none
Cc1ccc(C(=O)CCC(=O)N2CCN(C/C=C/c3ccccc3)CC2)cc1	none (no result: CCR6 antag, APJ ag, APJ antagonist)

Bioassay records as filed in PubChem BioAssay.
